Results: ChEMBL document CHEMBL2046296, “Synthesis and antidepressant activity of arylalkanol-piperidine derivatives as triple reuptake inhibitors” (Eur J Med Chem, 2012)

What was measured:
Mus musculus [1] = test: Antidepressant activity in mouse assessed as decrease in immobility at 10 mg/kg, po administered 30 mins prior to testing by tail suspension test relative to vehicle control; assay type: functional; design: scale not given: the % may be the effect or the level left
In short: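 Oral doses of 10–50 mg/kg (three doses) were given once, 30 min before testing. Mice were hung by adhesive tape 1 cm from the tail tip, 75 cm above the tabletop. Immobility was recorded for 5 min, scored blind, 10–12 mice per group, against vehicle controls. One-way ANOVA with Scheffe post hoc test; p<0.05 significant.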

Mus musculus [2] = test: Toxicity in mouse assessed as increase in locomotor activity at 50 mg/kg, po up to 5 mins relative to vehicle treated control; assay type: organism-based; design: dose 50 mg/kg, route oral; conditions: in vivo
In short: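 Mice were dosed orally at 50 mg/kg and 30 min later placed singly in new 35×35×35 cm plastic cages under dim light with sound attenuation. Activity was logged by a monitoring apparatus at intervals up to 30 min, and the 5 min point was analysed. Mean ± SEM; one-way ANOVA, Scheffe post hoc, versus control.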

[3] = target: T1, 5-hydroxytryptamine receptor 1A (Homo sapiens) (UniProt P08908); test: Displacement of [3H]8-OH-DPAT from human recombinant 5HT1A receptor expressed in CHO cells at 10 uM after 60 mins by liquid scintillation counting; assay type: cell-based
T1 sequence (whole entry): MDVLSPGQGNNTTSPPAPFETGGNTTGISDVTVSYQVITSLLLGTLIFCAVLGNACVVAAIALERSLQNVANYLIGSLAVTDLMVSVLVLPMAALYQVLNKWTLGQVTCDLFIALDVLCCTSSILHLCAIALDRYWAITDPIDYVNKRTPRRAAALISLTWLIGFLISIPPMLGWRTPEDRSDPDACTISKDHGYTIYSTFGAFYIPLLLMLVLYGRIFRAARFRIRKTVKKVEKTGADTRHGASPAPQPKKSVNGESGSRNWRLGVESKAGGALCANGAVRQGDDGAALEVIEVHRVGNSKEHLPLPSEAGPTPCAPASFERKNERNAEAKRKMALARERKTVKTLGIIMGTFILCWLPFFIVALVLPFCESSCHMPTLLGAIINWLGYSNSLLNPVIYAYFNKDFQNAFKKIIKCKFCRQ
In short: (§1)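 Radioligand binding panel run by a contract lab (CEREP). Percent inhibition of specific radioligand binding was measured at a single primary test concentration of 10.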

[4] = target: 5-hydroxytryptamine receptor 1B (Homo sapiens) (UniProt P28222); test: Displacement of [I125]CYP from 5HT1B receptor at 10 uM; in short: as §1
5-hydroxytryptamine receptor 1B (Homo sapiens), sequence (P28222 whole entry): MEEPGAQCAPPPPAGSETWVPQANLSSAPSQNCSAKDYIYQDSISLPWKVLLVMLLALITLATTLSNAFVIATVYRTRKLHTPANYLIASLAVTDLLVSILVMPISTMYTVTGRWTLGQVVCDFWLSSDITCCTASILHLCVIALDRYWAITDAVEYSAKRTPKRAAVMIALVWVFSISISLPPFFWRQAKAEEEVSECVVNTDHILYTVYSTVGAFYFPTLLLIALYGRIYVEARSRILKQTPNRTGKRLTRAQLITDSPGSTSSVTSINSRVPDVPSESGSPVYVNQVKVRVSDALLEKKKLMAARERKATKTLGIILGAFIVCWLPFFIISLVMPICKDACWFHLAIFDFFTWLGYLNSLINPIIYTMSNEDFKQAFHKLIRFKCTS

[5] = target: T2, 5-hydroxytryptamine receptor 3A (Homo sapiens) (UniProt P46098); test: Displacement of [3H]BRL43694 from human recombinant 5HT3 receptor expressed in CHO cells at 10 uM after 60 mins by liquid scintillation counting; assay type: cell-based; in short: as §1
T2 sequence (whole entry): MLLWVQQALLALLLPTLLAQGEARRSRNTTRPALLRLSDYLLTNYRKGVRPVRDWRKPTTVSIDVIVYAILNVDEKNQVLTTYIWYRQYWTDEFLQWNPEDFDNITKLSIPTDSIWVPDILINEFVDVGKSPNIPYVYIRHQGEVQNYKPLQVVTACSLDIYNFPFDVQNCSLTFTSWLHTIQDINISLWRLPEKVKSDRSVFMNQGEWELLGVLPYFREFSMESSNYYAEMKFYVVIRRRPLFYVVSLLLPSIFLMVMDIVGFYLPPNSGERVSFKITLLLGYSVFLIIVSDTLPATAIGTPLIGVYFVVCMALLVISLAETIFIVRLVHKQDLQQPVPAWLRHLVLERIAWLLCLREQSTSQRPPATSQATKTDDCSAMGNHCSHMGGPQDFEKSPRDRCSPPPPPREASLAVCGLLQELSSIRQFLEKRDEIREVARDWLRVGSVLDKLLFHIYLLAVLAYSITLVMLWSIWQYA

D(1A) dopamine receptor = D(1A) dopamine receptor (Homo sapiens, UniProt P21728); test: Displacement of [3H]SCH23390 from dopamine D1 receptor at 10 uM; in short: as §1
D(1A) dopamine receptor, sequence (P21728 whole entry): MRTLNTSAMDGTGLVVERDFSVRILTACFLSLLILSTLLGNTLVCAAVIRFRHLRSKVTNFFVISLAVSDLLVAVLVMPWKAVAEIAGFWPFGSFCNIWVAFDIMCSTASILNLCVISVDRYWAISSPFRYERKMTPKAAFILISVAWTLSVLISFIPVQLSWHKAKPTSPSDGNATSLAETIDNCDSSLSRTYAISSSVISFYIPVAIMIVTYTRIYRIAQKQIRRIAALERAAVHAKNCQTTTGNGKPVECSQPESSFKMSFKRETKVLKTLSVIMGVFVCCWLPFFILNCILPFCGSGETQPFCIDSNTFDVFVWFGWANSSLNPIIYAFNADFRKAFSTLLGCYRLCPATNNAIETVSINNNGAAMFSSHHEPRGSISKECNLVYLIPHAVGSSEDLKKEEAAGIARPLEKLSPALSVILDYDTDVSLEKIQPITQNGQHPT

[6] = target: D(2) dopamine receptor (Homo sapiens) (UniProt P14416); test: Displacement of [3H]Methylspiperone from dopamine D2 receptor at 10 uM; in short: as §1
D(2) dopamine receptor (Homo sapiens), sequence (P14416 whole entry): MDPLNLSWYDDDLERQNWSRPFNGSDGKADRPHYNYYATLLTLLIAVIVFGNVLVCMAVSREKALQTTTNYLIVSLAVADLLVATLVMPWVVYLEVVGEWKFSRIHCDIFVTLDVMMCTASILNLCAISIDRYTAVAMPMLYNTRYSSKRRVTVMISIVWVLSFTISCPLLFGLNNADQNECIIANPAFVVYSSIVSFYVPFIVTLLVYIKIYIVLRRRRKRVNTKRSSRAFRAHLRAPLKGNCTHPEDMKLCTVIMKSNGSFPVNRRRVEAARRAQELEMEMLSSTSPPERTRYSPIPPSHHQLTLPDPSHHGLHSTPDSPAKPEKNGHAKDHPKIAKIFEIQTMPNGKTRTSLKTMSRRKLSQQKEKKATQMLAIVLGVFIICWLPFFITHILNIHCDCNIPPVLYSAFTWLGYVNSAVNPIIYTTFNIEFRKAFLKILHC

[7] = target: D(3) dopamine receptor (Homo sapiens) (UniProt P35462); test: Displacement of [3H]Methylspiperone from human recombinant dopamine D3 receptor expressed in CHO cells at 10 uM after 60 mins by liquid scintillation counting; assay type: cell-based; in short: as §1
D(3) dopamine receptor (Homo sapiens), sequence (P35462 whole entry): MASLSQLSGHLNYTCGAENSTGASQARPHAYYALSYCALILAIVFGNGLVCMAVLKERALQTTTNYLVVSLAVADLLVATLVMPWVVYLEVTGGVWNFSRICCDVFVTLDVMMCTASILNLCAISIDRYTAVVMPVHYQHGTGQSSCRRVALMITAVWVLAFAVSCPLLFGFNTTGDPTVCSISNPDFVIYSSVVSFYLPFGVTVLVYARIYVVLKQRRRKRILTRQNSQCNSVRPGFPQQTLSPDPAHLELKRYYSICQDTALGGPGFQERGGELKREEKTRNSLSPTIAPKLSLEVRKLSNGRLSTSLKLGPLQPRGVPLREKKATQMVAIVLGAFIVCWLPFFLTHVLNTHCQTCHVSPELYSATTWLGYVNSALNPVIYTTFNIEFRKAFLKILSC

[8] = target: Adrenergic receptor alpha-2 (Rattus norvegicus) (UniProt P22086+P19328+P22909); test: Displacement of [3H]RX821002 from rat alpha2 adrenergic receptor at 10 uM after 30 mins by liquid scintillation counting; in short: as §1
[9] = target: Beta-1 adrenergic receptor (Homo sapiens) (UniProt P08588); test: Displacement of [3H](-)CGP12177 beta1 adrenergic receptor at 10 uM; in short: as §1
Beta-1 adrenergic receptor (Homo sapiens), sequence (P08588 whole entry, looked up): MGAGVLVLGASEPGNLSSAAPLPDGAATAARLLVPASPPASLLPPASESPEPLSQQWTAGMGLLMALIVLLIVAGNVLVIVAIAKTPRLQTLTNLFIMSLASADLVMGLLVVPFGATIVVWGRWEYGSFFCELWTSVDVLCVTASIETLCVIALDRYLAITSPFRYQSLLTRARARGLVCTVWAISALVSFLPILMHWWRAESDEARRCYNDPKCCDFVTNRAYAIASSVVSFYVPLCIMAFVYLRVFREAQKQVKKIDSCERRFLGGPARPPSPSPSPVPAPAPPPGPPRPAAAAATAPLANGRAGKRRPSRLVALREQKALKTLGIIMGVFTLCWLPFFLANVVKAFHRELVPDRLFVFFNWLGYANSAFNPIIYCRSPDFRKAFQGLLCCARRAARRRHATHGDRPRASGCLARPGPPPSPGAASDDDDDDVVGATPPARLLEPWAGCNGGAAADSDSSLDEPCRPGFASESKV

[10] = target: Beta-2 adrenergic receptor (Homo sapiens) (UniProt P07550); test: Displacement of [3H](-)CGP12177 beta2 adrenergic receptor at 10 uM; in short: as §1
Beta-2 adrenergic receptor (Homo sapiens), sequence (P07550 whole entry, looked up): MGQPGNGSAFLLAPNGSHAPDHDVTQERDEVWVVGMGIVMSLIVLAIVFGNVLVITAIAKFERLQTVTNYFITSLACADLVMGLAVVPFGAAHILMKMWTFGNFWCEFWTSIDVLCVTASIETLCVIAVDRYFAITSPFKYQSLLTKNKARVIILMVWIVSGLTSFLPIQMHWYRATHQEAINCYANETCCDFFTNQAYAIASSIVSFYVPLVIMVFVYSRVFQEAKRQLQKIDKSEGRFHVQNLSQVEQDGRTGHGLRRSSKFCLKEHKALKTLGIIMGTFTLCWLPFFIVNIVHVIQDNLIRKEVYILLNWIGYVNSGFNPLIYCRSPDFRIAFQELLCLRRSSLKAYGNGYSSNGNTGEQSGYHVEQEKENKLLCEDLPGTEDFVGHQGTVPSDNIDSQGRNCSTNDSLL

[11] = target: Histamine H2 receptor (Homo sapiens) (UniProt P25021); test: Displacement of [I125}APT from histamine H2 receptor at 10 uM; in short: as §1
Histamine H2 receptor (Homo sapiens), sequence (P25021 whole entry): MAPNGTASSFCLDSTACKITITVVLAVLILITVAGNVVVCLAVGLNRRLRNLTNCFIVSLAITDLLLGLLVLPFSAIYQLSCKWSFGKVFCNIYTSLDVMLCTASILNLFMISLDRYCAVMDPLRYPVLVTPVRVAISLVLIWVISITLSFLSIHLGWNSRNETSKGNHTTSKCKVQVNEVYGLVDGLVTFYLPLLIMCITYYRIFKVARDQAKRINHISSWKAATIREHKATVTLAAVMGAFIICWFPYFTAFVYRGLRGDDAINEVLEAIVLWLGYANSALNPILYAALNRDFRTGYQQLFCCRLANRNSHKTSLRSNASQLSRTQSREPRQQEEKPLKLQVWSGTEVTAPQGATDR

[12] = target: T3, Muscarinic acetylcholine receptor M1 (Homo sapiens) (UniProt P11229); test: Displacement of [3H]pirenzepine from human recombinant M1 receptor expressed in CHO cells at 10 uM after 60 mins by liquid scintillation counting; assay type: cell-based; in short: as §1
T3 sequence (whole entry): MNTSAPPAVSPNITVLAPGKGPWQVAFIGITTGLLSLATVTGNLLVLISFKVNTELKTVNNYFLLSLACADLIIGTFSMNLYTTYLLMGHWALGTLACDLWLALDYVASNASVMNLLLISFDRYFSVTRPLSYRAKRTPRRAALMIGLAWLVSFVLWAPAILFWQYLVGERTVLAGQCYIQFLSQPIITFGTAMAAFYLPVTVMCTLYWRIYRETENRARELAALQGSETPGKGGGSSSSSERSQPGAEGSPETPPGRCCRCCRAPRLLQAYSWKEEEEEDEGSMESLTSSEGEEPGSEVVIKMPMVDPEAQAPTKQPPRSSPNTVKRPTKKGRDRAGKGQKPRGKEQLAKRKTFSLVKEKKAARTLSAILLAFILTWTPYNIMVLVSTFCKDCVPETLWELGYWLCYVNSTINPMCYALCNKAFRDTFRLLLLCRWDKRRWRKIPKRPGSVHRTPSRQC

[13] = target: Sodium-dependent dopamine transporter (Homo sapiens, UniProt Q01959); test: Inhibition of [3H]dopamine uptake at human DAT expressed in HEK293 cells after 10 mins by scintillation counting
Sodium-dependent dopamine transporter, sequence (Q01959 whole entry): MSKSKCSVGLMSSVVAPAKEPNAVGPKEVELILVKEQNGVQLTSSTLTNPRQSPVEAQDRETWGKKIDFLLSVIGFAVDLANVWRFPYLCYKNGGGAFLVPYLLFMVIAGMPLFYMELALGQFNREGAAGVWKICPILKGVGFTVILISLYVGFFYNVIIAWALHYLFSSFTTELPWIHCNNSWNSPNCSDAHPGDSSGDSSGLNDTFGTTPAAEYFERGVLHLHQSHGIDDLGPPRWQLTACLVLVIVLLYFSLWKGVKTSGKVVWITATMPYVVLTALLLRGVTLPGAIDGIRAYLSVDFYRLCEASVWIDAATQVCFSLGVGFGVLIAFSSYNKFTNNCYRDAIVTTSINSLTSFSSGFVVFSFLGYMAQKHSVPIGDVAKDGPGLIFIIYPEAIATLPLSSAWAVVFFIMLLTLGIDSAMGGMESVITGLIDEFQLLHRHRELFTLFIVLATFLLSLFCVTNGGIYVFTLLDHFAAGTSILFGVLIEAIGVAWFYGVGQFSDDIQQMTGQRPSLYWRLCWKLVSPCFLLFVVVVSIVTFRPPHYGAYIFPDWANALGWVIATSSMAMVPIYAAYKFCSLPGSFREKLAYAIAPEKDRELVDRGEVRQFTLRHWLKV

[14] = target: Sodium-dependent serotonin transporter (Homo sapiens, UniProt P31645); test: Inhibition of [3H]serotonin uptake at human SERT expressed in HEK293 cells after 10 min by scintillation counting
Sodium-dependent serotonin transporter, sequence (P31645 whole entry): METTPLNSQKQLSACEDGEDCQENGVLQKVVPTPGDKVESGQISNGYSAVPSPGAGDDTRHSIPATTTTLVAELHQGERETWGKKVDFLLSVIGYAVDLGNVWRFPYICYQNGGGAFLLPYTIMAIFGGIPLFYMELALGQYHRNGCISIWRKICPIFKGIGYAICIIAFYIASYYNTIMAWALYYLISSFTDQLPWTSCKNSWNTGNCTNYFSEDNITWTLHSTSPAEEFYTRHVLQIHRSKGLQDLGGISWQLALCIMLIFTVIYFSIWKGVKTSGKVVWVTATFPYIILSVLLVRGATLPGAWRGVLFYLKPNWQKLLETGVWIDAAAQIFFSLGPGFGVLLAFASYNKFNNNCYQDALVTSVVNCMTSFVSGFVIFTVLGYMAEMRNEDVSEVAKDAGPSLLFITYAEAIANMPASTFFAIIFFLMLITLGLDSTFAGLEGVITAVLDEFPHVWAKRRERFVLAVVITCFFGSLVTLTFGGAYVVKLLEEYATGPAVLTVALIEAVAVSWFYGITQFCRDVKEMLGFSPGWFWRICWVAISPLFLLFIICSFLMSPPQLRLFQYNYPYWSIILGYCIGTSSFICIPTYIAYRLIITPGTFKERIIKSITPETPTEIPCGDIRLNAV

[15] = target: Sodium-dependent noradrenaline transporter (Homo sapiens, UniProt P23975); test: Inhibition of [3H]noradrenaline uptake at human NET expressed in HEK293 cells after 10 mins by scintillation counting
Sodium-dependent noradrenaline transporter, sequence (P23975 whole entry): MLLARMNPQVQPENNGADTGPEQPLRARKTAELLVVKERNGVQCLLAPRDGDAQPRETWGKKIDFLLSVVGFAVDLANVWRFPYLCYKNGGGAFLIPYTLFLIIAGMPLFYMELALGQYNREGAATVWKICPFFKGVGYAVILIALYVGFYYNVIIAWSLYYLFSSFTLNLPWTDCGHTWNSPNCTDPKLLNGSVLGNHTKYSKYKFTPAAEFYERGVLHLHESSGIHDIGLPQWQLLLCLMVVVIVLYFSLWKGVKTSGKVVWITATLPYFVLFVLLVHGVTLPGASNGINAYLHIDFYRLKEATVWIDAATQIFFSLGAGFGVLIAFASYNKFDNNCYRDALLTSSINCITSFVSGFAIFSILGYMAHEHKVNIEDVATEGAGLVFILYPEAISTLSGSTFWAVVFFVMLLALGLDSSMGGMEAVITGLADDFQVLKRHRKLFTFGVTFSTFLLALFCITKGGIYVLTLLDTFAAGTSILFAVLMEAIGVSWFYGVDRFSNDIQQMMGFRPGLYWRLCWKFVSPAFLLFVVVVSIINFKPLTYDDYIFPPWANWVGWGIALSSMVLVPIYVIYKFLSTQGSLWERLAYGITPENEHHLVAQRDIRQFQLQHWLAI

Q: What does the source list for `OC(CCN1CC=C(Cc2ccccc2)CC1)c1csc2ccccc12` (racemic)?
A: Activity (Mus musculus [1]): 32%; Activity (Mus musculus [2]): Non-toxic; inhibition [3]: 33.4%; inhibition [4]: 6.5%; inhibition [5]: 8.3%; inhibition (D(1A) dopamine receptor): 35.6%; inhibition [6]: 4.3%; inhibition [7]: 3.5%; inhibition [8]: 27.3%; inhibition [9]: 33.4%; inhibition [10]: 49.8%; inhibition [11]: 14.9%; inhibition [12]: 4.3%; IC50 [13]: 566 nM; IC50 [14]: 171 nM; IC50 [15]: 385 nM

Q: With `OC(CCN1CCC(O)(Cc2ccccc2)CC1)c1ccc(Cl)c(Cl)c1` (racemic) as the compound, how does the Activity (Mus musculus [1]) read?
A: Its Activity is 33%.

Q: And the Activity (Mus musculus [2])?
A: Its Activity is “Non-toxic”.

Q: What about the inhibition [3] of the same compound?
A: The inhibition was 27.3%.

Q: What about the inhibition [4] of the same compound?
A: Its inhibition is 9.7%.

Q: And the inhibition [5]?
A: The inhibition was 14.1%.

Q: What about the inhibition (D(1A) dopamine receptor) of the same compound?
A: The inhibition was 47.9%.

Q: And the inhibition [6]?
A: Its inhibition is 19.2%.

Q: And the inhibition [7]?
A: Its inhibition is 4.6%.

Q: What about the inhibition [8] of the same compound?
A: Its inhibition is 43.5%.

Q: What about the inhibition [9] of the same compound?
A: The inhibition was 15.3%.

Q: What about the inhibition [10] of the same compound?
A: The inhibition was 14.7%.

Q: And the inhibition [11]?
A: The inhibition was 6.7%.

Q: What about the inhibition [12] of the same compound?
A: The inhibition was 34.2%.

Q: What about the IC50 [13] of the same compound?
A: The IC50 was 564 nM.

Q: And the IC50 [14]?
A: Its IC50 is 337 nM.

Q: And the IC50 [15]?
A: Its IC50 is 265 nM.

Q: For `OC(CCN1CC=C(Cc2ccccc2)CC1)c1cc2ccccc2s1` (racemic), which Activity (Mus musculus [1]) is on record?
A: The Activity was 14%.

Q: And the Activity (Mus musculus [2])?
A: The Activity was “Non-toxic”.

Q: What about the inhibition [3] of the same compound?
A: Its inhibition is 65.4%.

Q: And the inhibition [5]?
A: Its inhibition is 10.6%.

Q: What about the inhibition (D(1A) dopamine receptor) of the same compound?
A: The inhibition was 85.6%.

Q: And the inhibition [6]?
A: Its inhibition is 10.8%.

Q: And the inhibition [7]?
A: The inhibition was 1.2%.

Q: What about the inhibition [8] of the same compound?
A: The inhibition was 32.5%.

Q: What about the inhibition [9] of the same compound?
A: Its inhibition is 41.2%.

Q: And the inhibition [10]?
A: The inhibition was 16.7%.

Q: And the inhibition [11]?
A: The inhibition was 8.2%.

Q: What about the inhibition [12] of the same compound?
A: The inhibition was 31.2%.

Q: And the IC50 [13]?
A: Its IC50 is 491 nM.

Q: What about the IC50 [14] of the same compound?
A: The IC50 was 255 nM.

Q: And the IC50 [15]?
A: Its IC50 is 327 nM.

Q: Which results are given for `OC(CCN1CC=C(Cc2ccccc2)CC1)c1ccc(Cl)c(Cl)c1` (racemic)?
A: Activity (Mus musculus [1]): 24%; Activity (Mus musculus [2]): Non-toxic; inhibition [3]: 10.3%; inhibition [4]: 0.6%; inhibition [5]: 25.1%; inhibition (D(1A) dopamine receptor): 33.3%; inhibition [6]: 31.4%; inhibition [7]: 10.3%; inhibition [8]: 16.2%; inhibition [9]: 58.9%; inhibition [10]: 62.3%; inhibition [11]: 15.6%; inhibition [12]: 10.7%; IC50 [13]: 689 nM; IC50 [14]: 425 nM; IC50 [15]: 178 nM

Q: `COc1ccc2cc(C(O)CCN3CC=C(Cc4ccccc4)CC3)ccc2c1Cl` (racemic) was tested. Which Activity (Mus musculus [1]) did it give?
A: The Activity was 21%.

Q: What about the Activity (Mus musculus [2]) of the same compound?
A: Its Activity is “Non-toxic”.

Q: And the inhibition [3]?
A: The inhibition was 46.5%.

Q: And the inhibition [4]?
A: The inhibition was 10.2%.

Q: What about the inhibition [5] of the same compound?
A: Its inhibition is 0.5%.

Q: What about the inhibition (D(1A) dopamine receptor) of the same compound?
A: Its inhibition is 27.1%.

Q: And the inhibition [6]?
A: The inhibition was -0.5%.

Q: What about the inhibition [7] of the same compound?
A: Its inhibition is 11.3%.

Q: What about the inhibition [8] of the same compound?
A: The inhibition was 32.9%.

Q: What about the inhibition [9] of the same compound?
A: The inhibition was 46.7%.

Q: What about the inhibition [10] of the same compound?
A: Its inhibition is 28.5%.

Q: And the inhibition [11]?
A: Its inhibition is 33.2%.

Q: And the inhibition [12]?
A: The inhibition was 57.8%.

Q: What about the IC50 [13] of the same compound?
A: The IC50 was 346 nM.

Q: And the IC50 [14]?
A: Its IC50 is 265 nM.

Q: What about the IC50 [15] of the same compound?
A: Its IC50 is 420 nM.
